Results as given in the EternaBench riboswitch data.

Tested on: MS2 coat protein
Assay: apparent Kd, MS2 coat protein; higher = weaker binding; RNA-MaP array; FMN 200 µM where present
Method in brief: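 Stalled E. coli RNA polymerase transcribed each design on Illumina sequencing-chip clusters. The clusters were titrated with SNAP-549-labelled MS2 coat protein, starting at 0.7 or 1.5 nM and doubling up to 3 µM, first without ligand and then with constant ligand, in 100 mM Tris-HCl pH 7.5, 80 mM KCl, 4 mM MgCl2, BSA, DTT, yeast tRNA and Tween-20. Green signal was normalised to red-channel RNA signal and to the control-cluster median Fmax. The apparent Kd is the median of filtered binding-curve fits made for each cluster.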

[1] = designed as: ON switch for flavin mononucleotide, no ligand
[2] = ligand present: flavin mononucleotide, designed as: ON switch for flavin mononucleotide
[3] = designed as: OFF switch for flavin mononucleotide, no ligand
[4] = ligand present: flavin mononucleotide, designed as: OFF switch for flavin mononucleotide

Row | Sequence | apparent Kd [1] | apparent Kd [2] | apparent Kd [3] | apparent Kd [4]
1 | CCGUUGAUGGGACAGGAUAUGACUGUCGUCACAUGAGGAUCACCCAUGUCCCGGCAAUGCCACCGUUAGAAGGGUCCCGUCUCGG | 0.016 µM | 0.0159 µM |  | 
2 | GUACAUGAGCAGAAGGGCAAUUAAUUAAAAUUUUAUGUUUAUCAGAUAUGCAGGAUAUGUUAAACAUGAGGAUCACCCAUGUAC | 0.191 µM | 0.0485 µM |  | 
3 | CUAUAUAAUGCCUCAUGUACAUGAGGAUCACCCAUGUUAACUUAGGAUAUAUUUAUAUUGAUAGAGUAGAAGGAAGUACUAUUU |  |  | 0.0142 µM | 0.0129 µM
4 | UUUUAGCAAGGAUAUACAUUUUUUUUAUUAUCCUCAUUAUUACAUGAGGAUCACCCAUGUAGAAGGUGCAUUUU |  |  | 0.0759 µM | 0.0815 µM
5 | ACAUGAGGAUCACCCAUGUAGAAUGAAGAAGGUAGUUACUUGAGACUCACCCAUGUACAUAGGACUAAGGAUAUUCUAAUAAUU | 0.0145 µM | 0.0085 µM |  | 
6 | GAUGAGGUAGGAUAUACGAGAAUAUAGGGUAGAUAUAUAACACAUGAGGAUCACCCAUGUAGAAGGACCAGUAG |  |  | 0.0384 µM | 0.0899 µM
7 | GCUGUCGCGUGAGGAUAUGGUCGGCUGUGCUGACCAGAAGGCAUGUCAAUAGACAUGAGGAUCACCCAUGUGGUUAGGGCGGCU | 0.865 µM | 0.127 µM |  | 
8 | GUAGAACAUGAGGAUCACCCAUGUGAAGACGCAUGAGGAUAUAUCCGUACCUAGCAUACGAUAGAAGGCAUGAUAC | 0.113 µM | 0.0497 µM |  | 
9 | AAGUCUGGACGAGGAUAUCAGCUGUAACUGGCGUCAACAUGAGGAUCACCCAUGUUGCUAUAGGGUGAGAAGGCGUUUGGGCAA | 0.0241 µM | 0.0195 µM |  | 
10 | GCAUGCAAGUAGAAGGACGGAUAUUUUGAAAACGUAGGAUAUACAGAAUCAUAUCCACAAGGUAACAUGAGGAUCACCCAUGUA |  |  | 0.0105 µM | 0.00958 µM
11 | GGGUACAUCGGAGGAUAUCAUGUAAAUACAUGAGGAUCACCCAUGUCGAUGGAGACAUCGGAGAUUUAGAAGGCCGAUGUACCG | 0.158 µM | 0.201 µM |  | 
12 | GGAUCGAAAGUGAGGAUAUGCUGGUCCUUGGAUCAGCAGAAGGCACAUGAGGAUCACCCAUGUGUUCCCGGUCC |  |  | 0.0197 µM | 0.0998 µM
13 | UUGGAUGUCGUAGGAUAUGUAGGAUAUUCCUACAUGAGGAUCACCCAUGUUGACAUGGAAGAAGGACAGAAGGACGAUGUCCAU | 0.209 µM | 0.00503 µM |  | 
14 | UACCACGUUUGAUUAGGCGUGACAUGAGGAUCACCCAUGUGUCAGGAUAUACAUGGGCGGGCCCAGUAGAAGGGACUUAAUAGC | 0.327 µM | 0.0651 µM |  | 
15 | UUUCAGUCAGGAUAUCGUUAAUUUAAUUGUUUGUUUUAGUUCGAGAAGGGACAUGAGGAUCACCCAUGUACUUU |  |  | 0.02 µM | 0.02 µM
16 | GUCAGCUCGUGAGGAUAUACAACAGUGCUUCGGCAGUGUAUUAAGAUCACAUGAGGAUCACCCAUGUAGAAGGCACGAGCUGAU |  |  | 0.0131 µM | 0.207 µM
17 | GGAUAGGACAGAGGAUAUACGUGCUAGAGAUACUAGCAAAAUUUCCUCACAUGAGGAUCACCCAUGUAGAAGGGUGUCCUAUCG |  |  | 0.0129 µM | 0.0127 µM
18 | ACUAGAUGAGGAUAUGCACAUUUUAGUGUUCCUCUAGAUUAACAUGAGGAUCACCCAUGUAGAAGGCGUCAUUU |  |  | 0.077 µM | 0.0915 µM
19 | AAUGUUUGAUUCCACUUACACAUGAGGAUCACCCAUGUUAUCGAGGAUAUGCAUUAGAGUGUUUAGCAGAAGGCGAUGUAAUUG |  |  | 0.00846 µM | 0.025 µM
20 | CCAAACUGAGGAUAUACAUGAGGAUCACCCAUGUGCCCGCGGUCAUAUGUAGCCUAGUGUAGAAGGCAGAAAAC |  |  | 0.0755 µM | 0.025 µM
21 | UUAAAUCAUGUAGGAUAUGCAUGGCGAAGCUACGCAGAAGGACAUGAGGAUCACCCAUGUUAUAGCUACUGAGUUCAGUGGCAA |  |  | 0.107 µM | 0.231 µM
22 | GUGAAGAUAGCAGGAUAUCUAUUUCCUACAUGAGGAUCACCCAUGUAGGUGAUCAGCCGAGUAAAGGAGAAGGGCUAUCUUUAC | 0.0227 µM | 0.00929 µM |  | 
23 | GUUUUUGCAUGAGGAUAUGCUCGCAUUUCAAGAGCAGAAGGUAUUUCUUUUGACAUGAGGAUCACCCAUGUAUUUAUCAUUGAA | 0.021 µM | 0.0189 µM |  | 
24 | AAUAUGUUGCAGAAGGUUAUAUUUAUUUAGUACCUCAUGACAUGAGGAUCACCCAUGUUUUUGUUGAAGGAUAUGCAAUAUAUU |  |  | 0.0171 µM | 0.0137 µM
25 | AGAUAACACCAGAAGGACAUGAGGAUCACCCAUGUAGGAUAUGGGCAUCACUCGAGAAAGAAAAGACCAAGUGGACACGCGGUC | 0.117 µM | 0.0107 µM |  | 
26 | GGAUUACAAAUUUAUUUAAUACGAACAUGAGGAUCACCCAUGUAGGAUAUGCUAGUUAAGUAAUAGCAGAAGGACAUGUGCCUU |  |  | 0.0108 µM | 0.0306 µM
27 | UGGUACAACGGAGGAUAUCAUGUAGAUACAUGAGGAUCACCCAUGUCGAUGGAGACAUCGGAGAUUGAGAAGGCCGUUGUACCU | 0.692 µM | 0.0301 µM |  | 
28 | GCCAAGGUACAGAAGGGACUACAUGAGGAUCACCCAUGUGUUUCUGCACGUAAAUGAUACAGUGGUCAGGAUAUGUGCUCCAAA |  |  | 0.00949 µM | 0.0258 µM

Row | Sequence | apparent Kd [1] | apparent Kd [2] | apparent Kd [3] | apparent Kd [4]
29 | CCUCCCUGAGGAUAUCCAUCCUCAUACAUGAGGAUCACCCAUGUUCAUCCGUGGCUACCCGGAGAAGGCAGCUCUG |  |  | 0.321 µM | 0.29 µM
30 | AGCUGUGGCCGAGGAUAUCUAUUAAUCCAAACCGAAAUAUAAUCGGACAUGAGGAUCACCCAUGUAGAGAAGGCGGUCUCAGCA |  |  | 0.072 µM | 0.0772 µM
31 | GGGUACAUCGGAGGAUAUCAUGUAAAUACAUGAGGAUCACCCAUGUCGAUGGAGACAUCGGAGAUAGAGAAGGCCGAUGUACCG | 0.476 µM | 0.011 µM |  | 
32 | GGAUGACAAAGUCAUCCUAUUCGAACAUGAGGAUCACCCAUGUAGGAUAUGCUACACAAAGUGUAGCAGAAGGACAUGUGCUUU |  |  | 0.0338 µM | 0.171 µM
33 | AAAUAAACUAGCAUAAUAACCUCACAUGAGGAUCACCCAUGUAAGGAUAUCUGUCCUAAAAGGACAGAGAAGGUACGUGCUAGG |  |  | 0.00472 µM | 0.00488 µM
34 | AUCAGCUCGUCAGGAUAUACGUCACUGCGUCAGCAGUGUGGUAAGAUCACAUGAGGAUCACCCAUGUAGAAGGGACGAGCCGAU |  |  | 0.0132 µM | 0.305 µM
35 | ACCUUACUGGUCAGGAUAUACAGUCUUUGGUGUGUGUAGAAGGGACAUGAGGAUCACCCAUGUAGGUUGCAGCA |  |  | 0.07 µM | 0.0627 µM
36 | AAAAACUCAGGAUAUAUUAUGGGACAAUGAAGGAAGAUAAAACAUGAGGAUCACCCAUGUAGAAGGGAGAAAAA |  |  | 0.0585 µM | 0.0675 µM
37 | GCACUGGCAGGAUAUACAUGAGGAUCACCCAUGUGAUCCCUUAAGUACAAAAGUACAAGUAGAAGGGCCUGUGC |  |  | 0.771 µM | 0.188 µM
38 | UAUUAGCUAGGAUAUACAUGAGGAUCACCCAUGUCACGGGUCAACUUGUCCUAUGCGUGUAGAAGGAGCGACCC |  |  | 0.0177 µM | 0.0217 µM
39 | GGGCCGGUGGAGAAGGAGCUUGCAAAACGCAUGCUAGGAUAUCCACAUGAGGAUCACCCAUGUGGGAAUAUCUGGUUUUCACAG |  |  | 0.00409 µM | 0.00479 µM
40 | ACAUCGACAGGAUAUACGUGAGUGGAAAAAGUAUGUCCACUACAUGAGGAUCACCCAUGUAGAAGGGUCGAUGA |  |  | 0.0163 µM | 0.015 µM
41 | GGUCCAUCAUGAGGAUAUGGCACCUUAUUGGUGCCAGAAGGCAUGUCUUUAGACAUGAGGAUCACCCAUGUAAUAAAUUGGACC | 1.15 µM | 0.0765 µM |  | 
42 | CGGGAAGUCGUAGGAUAUGGUGAUGUACAUGAGGAUCACCCAUGUCCGUCUUCUCUCACAAGAUGCCAGAAGGACGACUUCCGG | 0.766 µM | 0.103 µM |  | 
43 | CGGCCGUAAGGAUAUACAUGAGGAUCACCCAUGUAUGGAAUAGCAUGAGGCGGCCCAGGUAGAAGGUAUGCCCG |  |  | 0.0208 µM | 0.0305 µM
44 | GGUUUAGGCGAAGGAUAUCCGUCGCGAGAUACUGGAGAAGGUCGCCUUAAUACAUGAGGAUCACCCAUGUGGCGGGUGAACCAC |  |  | 0.326 µM | 0.0476 µM
45 | CACUGCAAUGUAGGAUAUCGACUGGAUAACAGUCGAGAAGGACAUGAGGAUCACCCAUGUACUAUGAGUGAAUAAUAAGCAGUG |  |  | 0.0891 µM | 0.95 µM
46 | UCUUACGGAGGAUAUACAUGAGGAUCACCCAUGUAUGGUACGUUGGCUCUACCUUAUAGUAGAAGGCCGGAAGG |  |  | 0.037 µM | 0.233 µM
47 | ACCGUAUGAACAUGAGGAUCACCCAUGUAUUCGAAAAGGAAUGAGGAUAUCGAUAGCAAAGCUAUCGAGAAGGCAUGGGACGGU | 0.255 µM | 0.0604 µM |  | 
48 | UAGAAGUCAGGAUAUCCAGCUCGUCACUUGCGUGAUGAGUUGGAGAAGGGACAUGAGGAUCACCCAUGUAAAGG |  |  | 0.152 µM | 0.242 µM
49 | CAGUACUGAGGAUAUACAUGAGGAUCACCCAUGUGUUCCUGCUAGGAUAUUAGCAAAAGUAGAAGGCAGAAGGGAAUGUGCCUA |  |  | 0.00693 µM | 0.00673 µM
50 | UGGUAACAUGAGGAUCACCCAUGUCAAGAGAAUCAAGGAUAUGGUAAGUAAUAAGAGAAUCUAGAAGGUGAAGUUG | 0.0962 µM | 0.0691 µM |  | 
51 | UUGUUAUAUGUAGGAUAUGCGUAUUAUUAUUAUGCAGAAGGACAUGAGGAUCACCCAUGUAUAUUAUUAUUAUAUAUUAUAUAU |  |  | 0.0279 µM | 0.0437 µM
52 | GCCGAACAUGAGGAUCACCCAUGUCCGGGUAGUCAAGGAUAUGGGAAGGCAAUGCCGUGGCCAGAAGGUGGCUAUC | 0.0993 µM | 0.0213 µM |  | 
53 | AAUUAACAUGAGGAUCACCCAUGUGAGGAUAUGGUAUUAUUUGGACAGUUAUGAUCUACCAGAAGGCACAUAUA |  |  | 0.039 µM | 0.0651 µM
54 | GCCUCACAUGAGGAUCACCCAUGUCAGGAUAUCUAAGGCGAAGUGCAAGCACCUCGUGAGAGAAGGGACGUCAA |  |  | 0.0232 µM | 0.0476 µM
55 | UUGAAUUUAAACAUGAGGAUCACCCAUGUGUCAUAGUUGACAUAGGAUAUGCUUAUACUUUGAAAGCAGAAGGAUGACGAUACU | 0.0413 µM | 0.0101 µM |  | 
